Assay results as given in ChEMBL document CHEMBL5661979, “Pharmacological inhibition of BMK1 suppresses tumor growth through promyelocytic leukemia protein” (Cancer Cell, 2010).
pIC50, pKd: −log10 of the molar value. The source made the active and inactive calls. No cut-off for these calls is given here.

Experiments:
[1] = biological target: Phosphatidylinositol 5-phosphate 4-kinase type-2 gamma (Homo sapiens, UniProt Q8TBX8); test: Inhibition of PIP5K2C in human HeLa cells lysate pre incubated for 15 mins followed by ATP acyl phosphate probe addition and measured after 10 mins by LC-MS/MS analysis; format: subcellular
Sequence of Phosphatidylinositol 5-phosphate 4-kinase type-2 gamma (Q8TBX8 whole entry): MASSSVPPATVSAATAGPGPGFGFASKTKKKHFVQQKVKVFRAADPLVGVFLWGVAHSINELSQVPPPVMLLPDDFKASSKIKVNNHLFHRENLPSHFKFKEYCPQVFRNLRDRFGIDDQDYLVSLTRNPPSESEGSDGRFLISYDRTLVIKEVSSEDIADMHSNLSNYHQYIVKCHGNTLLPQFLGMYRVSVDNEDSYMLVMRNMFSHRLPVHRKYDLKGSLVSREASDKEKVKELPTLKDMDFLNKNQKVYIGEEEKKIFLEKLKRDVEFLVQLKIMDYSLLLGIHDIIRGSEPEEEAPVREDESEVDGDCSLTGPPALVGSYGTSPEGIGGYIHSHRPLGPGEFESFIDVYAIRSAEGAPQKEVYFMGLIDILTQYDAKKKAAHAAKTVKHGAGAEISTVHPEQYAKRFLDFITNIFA

[2] = biological target: Serine/threonine-protein kinase TAO3 (Homo sapiens, UniProt Q9H2K8); test: Inhibition of TAO3 in human HeLa cells lysate pre incubated for 15 mins followed by ATP acyl phosphate probe addition and measured after 10 mins by LC-MS/MS analysis; format: subcellular
[3] = biological target: Serine-protein kinase ATM (Homo sapiens, UniProt Q13315); test: Inhibition of ATM in human HeLa cells lysate pre incubated for 15 mins followed by ADP acyl phosphate probe addition and measured after 10 mins by LC-MS/MS analysis; format: subcellular
Sequence of Serine-protein kinase ATM (Q13315 whole entry, the tested form may be a part): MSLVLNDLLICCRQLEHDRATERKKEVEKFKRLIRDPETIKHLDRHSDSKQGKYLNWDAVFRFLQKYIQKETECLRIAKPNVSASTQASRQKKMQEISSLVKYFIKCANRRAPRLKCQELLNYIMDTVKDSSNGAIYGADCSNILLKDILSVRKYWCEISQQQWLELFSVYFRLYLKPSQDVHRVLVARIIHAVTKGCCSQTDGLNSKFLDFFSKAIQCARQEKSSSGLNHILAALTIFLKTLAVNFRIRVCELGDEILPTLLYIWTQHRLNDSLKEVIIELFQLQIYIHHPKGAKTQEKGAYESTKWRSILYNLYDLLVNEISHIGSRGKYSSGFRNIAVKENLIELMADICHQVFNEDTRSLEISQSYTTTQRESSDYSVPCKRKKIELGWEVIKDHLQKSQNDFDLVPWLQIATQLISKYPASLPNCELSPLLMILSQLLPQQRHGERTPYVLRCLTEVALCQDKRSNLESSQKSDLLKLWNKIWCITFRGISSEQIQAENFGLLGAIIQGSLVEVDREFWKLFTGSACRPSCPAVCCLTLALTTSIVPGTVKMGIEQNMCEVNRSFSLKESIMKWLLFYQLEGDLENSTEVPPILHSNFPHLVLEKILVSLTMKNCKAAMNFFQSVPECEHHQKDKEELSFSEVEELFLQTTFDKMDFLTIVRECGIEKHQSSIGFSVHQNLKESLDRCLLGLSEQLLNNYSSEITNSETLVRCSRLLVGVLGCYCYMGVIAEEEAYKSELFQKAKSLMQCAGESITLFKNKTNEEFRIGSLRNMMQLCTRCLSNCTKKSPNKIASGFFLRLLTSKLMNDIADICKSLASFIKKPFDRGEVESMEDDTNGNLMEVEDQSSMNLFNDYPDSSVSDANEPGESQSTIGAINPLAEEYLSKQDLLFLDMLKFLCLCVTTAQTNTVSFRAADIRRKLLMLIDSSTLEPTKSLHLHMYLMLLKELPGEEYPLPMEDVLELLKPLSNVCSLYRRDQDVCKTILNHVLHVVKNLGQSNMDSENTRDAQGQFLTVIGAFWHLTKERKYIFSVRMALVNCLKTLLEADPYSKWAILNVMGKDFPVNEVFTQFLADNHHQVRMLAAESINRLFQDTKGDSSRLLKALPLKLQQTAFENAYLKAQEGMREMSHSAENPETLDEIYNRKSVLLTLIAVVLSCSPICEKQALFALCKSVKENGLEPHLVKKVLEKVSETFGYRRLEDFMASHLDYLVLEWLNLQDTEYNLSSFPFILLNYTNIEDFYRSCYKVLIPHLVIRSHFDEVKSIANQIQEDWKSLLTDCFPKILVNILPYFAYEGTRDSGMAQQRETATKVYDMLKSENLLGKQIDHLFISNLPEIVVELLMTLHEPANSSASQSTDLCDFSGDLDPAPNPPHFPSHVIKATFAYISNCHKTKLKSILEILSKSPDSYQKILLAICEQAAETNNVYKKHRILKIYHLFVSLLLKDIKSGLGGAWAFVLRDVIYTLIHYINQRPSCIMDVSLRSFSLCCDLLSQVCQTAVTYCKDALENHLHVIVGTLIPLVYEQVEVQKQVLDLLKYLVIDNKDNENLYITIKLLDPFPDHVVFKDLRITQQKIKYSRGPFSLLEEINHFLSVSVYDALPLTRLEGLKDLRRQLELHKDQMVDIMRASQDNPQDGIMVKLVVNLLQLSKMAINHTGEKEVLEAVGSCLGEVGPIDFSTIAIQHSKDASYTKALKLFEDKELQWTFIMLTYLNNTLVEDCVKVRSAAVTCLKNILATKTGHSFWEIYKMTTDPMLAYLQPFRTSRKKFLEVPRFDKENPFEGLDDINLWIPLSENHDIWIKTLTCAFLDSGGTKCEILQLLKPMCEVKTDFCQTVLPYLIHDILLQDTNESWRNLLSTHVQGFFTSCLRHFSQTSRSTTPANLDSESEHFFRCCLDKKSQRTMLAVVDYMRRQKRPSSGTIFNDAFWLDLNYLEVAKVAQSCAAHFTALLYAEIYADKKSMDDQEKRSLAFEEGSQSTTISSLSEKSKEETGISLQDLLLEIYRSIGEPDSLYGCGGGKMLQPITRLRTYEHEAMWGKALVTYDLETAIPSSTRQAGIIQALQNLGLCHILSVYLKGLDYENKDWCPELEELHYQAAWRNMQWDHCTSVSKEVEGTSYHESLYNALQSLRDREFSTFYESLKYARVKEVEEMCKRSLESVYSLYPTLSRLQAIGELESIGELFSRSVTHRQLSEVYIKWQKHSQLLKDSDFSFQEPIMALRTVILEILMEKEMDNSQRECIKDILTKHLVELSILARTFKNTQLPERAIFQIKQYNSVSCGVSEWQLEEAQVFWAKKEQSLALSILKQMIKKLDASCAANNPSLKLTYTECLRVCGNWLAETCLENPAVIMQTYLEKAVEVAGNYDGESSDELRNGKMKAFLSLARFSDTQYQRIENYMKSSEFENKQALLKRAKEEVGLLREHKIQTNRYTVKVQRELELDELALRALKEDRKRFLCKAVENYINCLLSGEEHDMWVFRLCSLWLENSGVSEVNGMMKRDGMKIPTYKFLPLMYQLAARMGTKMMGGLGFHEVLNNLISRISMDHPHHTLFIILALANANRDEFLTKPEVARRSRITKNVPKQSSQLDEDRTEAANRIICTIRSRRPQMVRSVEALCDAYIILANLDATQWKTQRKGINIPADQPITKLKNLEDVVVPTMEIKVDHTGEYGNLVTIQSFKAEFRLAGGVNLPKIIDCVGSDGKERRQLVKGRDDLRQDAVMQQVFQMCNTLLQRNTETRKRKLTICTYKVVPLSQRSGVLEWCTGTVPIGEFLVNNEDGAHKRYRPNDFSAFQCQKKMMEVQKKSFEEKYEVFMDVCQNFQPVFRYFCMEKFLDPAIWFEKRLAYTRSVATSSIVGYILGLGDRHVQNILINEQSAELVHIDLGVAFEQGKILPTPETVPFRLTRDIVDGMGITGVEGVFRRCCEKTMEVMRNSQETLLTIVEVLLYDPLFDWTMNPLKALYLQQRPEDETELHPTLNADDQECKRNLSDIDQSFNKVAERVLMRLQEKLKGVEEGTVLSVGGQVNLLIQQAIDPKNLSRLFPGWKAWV
In short: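 KiNativ-type profiling in HeLa lysate (5 mg/mL total protein). Lysate preincubated 15 min with inhibitor at 50, 10, 2, 0.8 or 0 μM, then ATP or ADP acylphosphate probe added (5 μM final) for 10 min. Reaction stopped with urea and analysed by targeted MS, using up to four fragment ions per kinase peptide-probe conjugate. % inhibition calculated against untreated lysate. Duplicate reactions.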

[4] = biological target: Interferon-induced, double-stranded RNA-activated protein kinase (Homo sapiens, UniProt P19525); test: Inhibition of PKR in human HeLa cells lysate pre incubated for 15 mins followed by ADP acyl phosphate probe addition and measured after 10 mins by LC-MS/MS analysis; format: subcellular
[5] = Inhibition of NEK6/7 in human HeLa cells lysate at 50 uM pre incubated for 15 mins followed by ADP acyl phosphate probe addition and measured after 10 mins by LC-MS/MS analysis relative to control; details: 25 min, condition cancer
[6] = biological target: T1, Mitogen-activated protein kinase kinase kinase kinase 2 (Homo sapiens) (UniProt Q12851); test: Inhibition of GCK in human HeLa cells lysate at 10 uM pre incubated for 15 mins followed by ADP acyl phosphate probe addition and measured after 10 mins by LC-MS/MS analysis relative to control; format: subcellular; details: time 25.0 min
T1 sequence (whole entry): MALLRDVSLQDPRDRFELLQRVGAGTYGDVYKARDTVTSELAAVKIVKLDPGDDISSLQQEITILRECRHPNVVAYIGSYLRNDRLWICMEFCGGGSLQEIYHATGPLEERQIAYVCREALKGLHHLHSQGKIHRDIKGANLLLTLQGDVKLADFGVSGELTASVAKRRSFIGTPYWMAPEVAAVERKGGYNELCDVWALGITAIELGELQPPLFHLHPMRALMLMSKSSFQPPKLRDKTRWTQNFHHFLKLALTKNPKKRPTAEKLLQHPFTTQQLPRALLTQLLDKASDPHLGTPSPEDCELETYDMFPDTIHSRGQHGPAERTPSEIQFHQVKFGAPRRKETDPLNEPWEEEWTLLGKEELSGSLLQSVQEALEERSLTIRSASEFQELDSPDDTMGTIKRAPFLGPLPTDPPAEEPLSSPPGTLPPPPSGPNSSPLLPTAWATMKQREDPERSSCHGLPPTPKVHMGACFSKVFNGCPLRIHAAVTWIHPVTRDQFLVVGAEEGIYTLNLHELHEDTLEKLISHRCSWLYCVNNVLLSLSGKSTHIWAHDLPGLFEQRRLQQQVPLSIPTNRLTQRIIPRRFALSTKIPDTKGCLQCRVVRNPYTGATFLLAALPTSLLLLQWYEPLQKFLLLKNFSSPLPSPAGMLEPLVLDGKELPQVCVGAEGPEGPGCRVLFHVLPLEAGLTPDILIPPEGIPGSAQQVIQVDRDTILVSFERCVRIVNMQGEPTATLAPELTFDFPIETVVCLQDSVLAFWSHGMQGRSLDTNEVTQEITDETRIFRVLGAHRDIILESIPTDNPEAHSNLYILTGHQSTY

[7] = biological target: Serine/threonine-protein kinase PLK1 (Homo sapiens, UniProt P53350); test: Inhibition of PLK1 in human HeLa cells lysate at 10 uM pre incubated for 15 mins followed by ADP acyl phosphate probe addition and measured after 10 mins by LC-MS/MS analysis relative to control; format: subcellular; details: time 25.0 min
Sequence of Serine/threonine-protein kinase PLK1 (P53350 whole entry): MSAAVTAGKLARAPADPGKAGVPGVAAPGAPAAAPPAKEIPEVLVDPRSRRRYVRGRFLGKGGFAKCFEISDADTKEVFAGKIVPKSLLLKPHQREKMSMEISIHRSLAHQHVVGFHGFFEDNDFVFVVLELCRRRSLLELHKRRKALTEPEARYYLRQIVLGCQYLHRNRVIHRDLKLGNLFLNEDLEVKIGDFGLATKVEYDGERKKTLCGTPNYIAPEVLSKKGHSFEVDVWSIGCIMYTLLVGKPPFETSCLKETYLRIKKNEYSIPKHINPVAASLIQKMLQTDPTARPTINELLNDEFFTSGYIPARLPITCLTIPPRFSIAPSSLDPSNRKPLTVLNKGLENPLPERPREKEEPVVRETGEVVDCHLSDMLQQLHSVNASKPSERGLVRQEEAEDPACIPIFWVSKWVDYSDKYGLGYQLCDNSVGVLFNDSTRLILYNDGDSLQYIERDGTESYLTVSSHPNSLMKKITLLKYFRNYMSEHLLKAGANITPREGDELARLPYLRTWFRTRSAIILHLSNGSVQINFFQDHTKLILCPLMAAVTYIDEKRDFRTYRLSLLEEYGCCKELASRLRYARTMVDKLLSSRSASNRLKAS

[8] = Inhibition of NEK6/7 in human HeLa cells lysate at 50 uM pre incubated for 15 mins followed by ATP acyl phosphate probe addition and measured after 10 mins by LC-MS/MS analysis relative to control; details: 25 min, condition cancer
[9] = Inhibition of SRC/FYN/YES in human HeLa cells lysate at 50 uM pre incubated for 15 mins followed by ATP acyl phosphate probe addition and measured after 10 mins by LC-MS/MS analysis relative to control; details: 25 min, condition cancer
[10] = biological target: Epidermal growth factor receptor (Homo sapiens, UniProt P00533); test: Inhibition of EGFR in human HeLa cells lysate at 10 uM pre incubated for 15 mins followed by ATP acyl phosphate probe addition and measured after 10 mins by LC-MS/MS analysis relative to control; format: subcellular; details: time 25.0 min
AMPK alpha1/alpha2 = AMPK alpha1/alpha2 (Homo sapiens, UniProt P54646+Q13131); test: Inhibition of AMPKalpha1/2 in human HeLa cells lysate at 2 uM pre incubated for 15 mins followed by ATP acyl phosphate probe addition and measured after 10 mins by LC-MS/MS analysis relative to control; format: subcellular; details: time 25.0 min
In short: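 HeLa cell lysates (5 mg/mL total protein) were preincubated with inhibitor at 0, 0.8, 2, 10 or 50 μM for 15 min. ATP or ADP acylphosphate probe was then added (5 μM final) for 10 min, and reactions were stopped with urea. Up to four fragment ions per kinase probe-peptide were quantified by targeted MS. % inhibition was taken relative to untreated lysate. Run in duplicate.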

[11] = biological target: Non-receptor tyrosine-protein kinase TNK1 (Homo sapiens, UniProt Q13470); test: Binding affinity to TNK1 (unknown origin) assessed as dissociation constant by ATP-competition binding assay
Sequence of Non-receptor tyrosine-protein kinase TNK1 (Q13470 whole entry): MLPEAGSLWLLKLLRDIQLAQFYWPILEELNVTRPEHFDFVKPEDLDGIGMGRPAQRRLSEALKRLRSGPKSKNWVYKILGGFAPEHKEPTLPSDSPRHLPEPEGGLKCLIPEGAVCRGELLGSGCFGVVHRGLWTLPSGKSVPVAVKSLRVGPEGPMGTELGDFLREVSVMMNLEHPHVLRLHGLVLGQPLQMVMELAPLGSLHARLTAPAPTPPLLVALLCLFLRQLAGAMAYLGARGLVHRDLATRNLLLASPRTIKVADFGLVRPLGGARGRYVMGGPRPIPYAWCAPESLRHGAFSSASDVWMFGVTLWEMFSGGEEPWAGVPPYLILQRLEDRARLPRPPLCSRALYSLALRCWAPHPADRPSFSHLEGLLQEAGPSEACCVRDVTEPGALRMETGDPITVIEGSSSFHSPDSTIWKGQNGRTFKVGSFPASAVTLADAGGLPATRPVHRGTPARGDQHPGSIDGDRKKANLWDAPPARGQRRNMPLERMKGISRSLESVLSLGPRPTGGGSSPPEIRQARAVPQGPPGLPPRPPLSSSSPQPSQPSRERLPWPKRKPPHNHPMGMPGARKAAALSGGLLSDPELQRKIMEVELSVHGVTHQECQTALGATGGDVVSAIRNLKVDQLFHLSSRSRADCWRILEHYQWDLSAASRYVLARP

[12] = biological target: T2, Dual specificity mitogen-activated protein kinase kinase 5 (Homo sapiens) (UniProt Q13163); test: Inhibition of MAP2K5 in human HeLa cells lysate upto 50 uM pre incubated for 15 mins followed by ADP acyl phosphate probe addition and measured after 10 mins by LC-MS/MS analysis; format: subcellular; details: time 25.0 min
T2 sequence (whole entry): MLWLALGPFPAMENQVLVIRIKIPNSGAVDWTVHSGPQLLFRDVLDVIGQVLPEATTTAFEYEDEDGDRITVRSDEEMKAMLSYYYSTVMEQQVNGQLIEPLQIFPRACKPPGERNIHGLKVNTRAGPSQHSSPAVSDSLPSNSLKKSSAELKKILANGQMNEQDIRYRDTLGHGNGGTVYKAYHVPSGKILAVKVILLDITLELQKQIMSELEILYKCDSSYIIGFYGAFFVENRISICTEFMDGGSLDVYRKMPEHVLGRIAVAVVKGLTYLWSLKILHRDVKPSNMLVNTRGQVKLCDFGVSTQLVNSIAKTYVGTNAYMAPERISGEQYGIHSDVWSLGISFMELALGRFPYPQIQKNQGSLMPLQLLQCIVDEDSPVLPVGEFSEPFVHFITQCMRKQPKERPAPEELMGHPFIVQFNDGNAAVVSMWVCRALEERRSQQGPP

[13] = Toxicity in C57Bl/6 mouse assessed as effect on amylase level at 50 mg/kg, ip for 14 days (reference value: 1027 U/L); format: organism-based; details: in vivo, 336 h, time 14 day

## CCOc1cc(N2CCC(O)CC2)ccc1Nc1ncc2c(n1)N(C)c1ccccc1C(=O)N2C
[1]
  pIC50: < 4.30
[2]
  pIC50: < 4.30
[3]
  pIC50: < 4.30
[4]
  pIC50: < 4.30
[5]
  inhibition at 50 µM: 5.6%
[6]
  inhibition: -8.4%
[7]
  inhibition: -0.6%
[8]
  inhibition at 50 µM: -11.1%
[9]
  inhibition at 50 µM: -27.1%
[10]
  inhibition: -5%
AMPK alpha1/alpha2
  inhibition: -0.7%
[11]
  pKd: 6.05
[12]
  inhibition: inactive
[13]
  Activity: 664 U/L
